Results reported in ChEMBL document CHEMBL4229515, “A novel synthesis of 2-arylbenzimidazoles in molecular sieves-MeOH system and their antitubercular activity” (Bioorg Med Chem, 2018).
pIC50: −log10 of the molar value. Values after ≈ are worked out from the molar mass of the structure shown.

What was measured:
[1] = tested on: Mus musculus; experiment: Acute toxicity in Swiss albino mouse assessed as effect on relative spleen weight at 5 to 1000 mg/kg, po after 7 days; format: organism-based; conditions: in vivo, 168 h
Method in brief: (§1)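 Single acute oral dose of 5, 50, 300 or 1000 mg/kg body weight, with an untreated control group; n=6 mice per group. Animals observed for 7 days for morbidity, mortality, behaviour and body weight. At the end, blood and serum were analysed, and organs were examined grossly with absolute and relative weights. Data are mean±SE; P<0.05 was taken as significant versus control and the lower-dose groups.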

[2] = tested on: Mus musculus; experiment: Acute toxicity in Swiss albino mouse assessed as effect on haemoglobin levels at 1000 mg/kg, po after 7 days (reference value: 12.29 +/- 0.53 g/dL); format: organism-based; conditions: in vivo, 168 h
[3] = tested on: Mus musculus; experiment: Acute toxicity in Swiss albino mouse assessed as effect on relative brain weight at 5 to 1000 mg/kg, po after 7 days; format: organism-based; conditions: in vivo, 168 h; method in brief: as §1
[4] = tested on: Mus musculus; experiment: Acute toxicity in Swiss albino mouse assessed as effect on ALKP levels at 300 mg/kg, po after 7 days (reference value: 219.20 +/- 5.9 U/L); format: organism-based; conditions: in vivo, 168 h
[5] = tested on: Mus musculus; experiment: Acute toxicity in Swiss albino mouse assessed as effect on cholesterol levels at 50 mg/kg, po after 7 days (reference value: 89.73 +/- 10.76 mg/dL); format: organism-based; conditions: in vivo, 168 h
[6] = tested on: Mus musculus; experiment: Acute toxicity in Swiss albino mouse assessed as inactivity at 1000 mg/kg, po measured over 7 days; format: organism-based; conditions: in vivo, 168 h; method in brief: as §1
[7] = tested on: Mus musculus; experiment: Acute toxicity in Swiss albino mouse assessed as effect on SGOT levels at 5 mg/kg, po after 7 days (reference value: 15.11 +/- 1.25 U/L); format: organism-based; conditions: in vivo, 168 h
[8] = tested on: Mus musculus; experiment: Acute toxicity in Swiss albino mouse assessed as effect on MDA levels per mg of tissue protein at 300 mg/kg, po after 7 days (reference value: 0.24 +/- 0.05 nmol); format: organism-based; conditions: in vivo, 168 h
[9] = tested on: Mus musculus; experiment: Acute toxicity in Swiss albino mouse assessed as effect on absolute heart weight at 5 to 1000 mg/kg, po after 7 days; format: organism-based; conditions: in vivo, 168 h; method in brief: as §1
[10] = tested on: Mus musculus; experiment: Acute toxicity in Swiss albino mouse assessed as effect on relative heart weight at 5 to 1000 mg/kg, po after 7 days; format: organism-based; conditions: in vivo, 168 h; method in brief: as §1
[11] = tested on: Mus musculus; experiment: Acute toxicity in Swiss albino mouse assessed as effect on SGOT levels at 50 mg/kg, po after 7 days (reference value: 15.11 +/- 1.25 U/L); format: organism-based; conditions: in vivo, 168 h
[12] = tested on: Mus musculus; experiment: Acute toxicity in Swiss albino mouse assessed as effect on WBC count at 300 mg/kg, po after 7 days (reference value: 7.47 +/- 1.61 10^3/mm3); format: organism-based; conditions: in vivo, 168 h
[13] = tested on: Mus musculus; experiment: Acute toxicity in Swiss albino mouse assessed as change in morbidity up to 300 mg/kg, po measured over 7 days; format: organism-based; conditions: in vivo, 168 h; method in brief: as §1
[14] = tested on: Mus musculus; experiment: Acute toxicity in Swiss albino mouse assessed as effect on absolute kidney weight at 5 to 1000 mg/kg, po after 7 days; format: organism-based; conditions: in vivo, 168 h; method in brief: as §1
[15] = tested on: Mus musculus; experiment: Acute toxicity in Swiss albino mouse assessed as effect on body weight at 5 mg/kg, po after 7 days (reference value: 28.25 +/- 0.54 g); format: organism-based; conditions: in vivo, 168 h
[16] = tested on: Mus musculus; experiment: Acute toxicity in Swiss albino mouse assessed as effect on GSH levels per mg of tissue protein at 1000 mg/kg, po after 7 days (reference value: 17.64 +/- 1.03 micromol); format: organism-based; conditions: in vivo, 168 h
[17] = tested on: Mus musculus; experiment: Acute toxicity in Swiss albino mouse assessed as effect on serum protein levels at 5 mg/kg, po after 7 days (reference value: 0.10 +/- 0.004 mg/mL); format: organism-based; conditions: in vivo, 168 h
[18] = tested on: Mus musculus; experiment: Acute toxicity in Swiss albino mouse assessed as effect on WBC count at 5 mg/kg, po after 7 days (reference value: 7.47 +/- 1.61 10^3/mm3); format: organism-based; conditions: in vivo, 168 h
[19] = tested on: Mus musculus; experiment: Acute toxicity in Swiss albino mouse assessed as effect on SGOT levels at 1000 mg/kg, po after 7 days (reference value: 15.11 +/- 1.25 U/L); format: organism-based; conditions: in vivo, 168 h
[20] = tested on: Mus musculus; experiment: Acute toxicity in Swiss albino mouse assessed as effect on ALKP levels at 50 mg/kg, po after 7 days (reference value: 219.20 +/- 5.9 U/L); format: organism-based; conditions: in vivo, 168 h
[21] = tested on: Mus musculus; experiment: Acute toxicity in Swiss albino mouse assessed as effect on body weight at 50 mg/kg, po after 7 days (reference value: 28.25 +/- 0.54 g); format: organism-based; conditions: in vivo, 168 h
[22] = tested on: Mus musculus; experiment: Acute toxicity in Swiss albino mouse assessed as effect on absolute brain weight at 5 to 1000 mg/kg, po after 7 days; format: organism-based; conditions: in vivo, 168 h; method in brief: as §1
[23] = tested on: Mus musculus; experiment: Acute toxicity in Swiss albino mouse assessed as effect on cholesterol levels at 300 mg/kg, po after 7 days (reference value: 89.73 +/- 10.76 mg/dL); format: organism-based; conditions: in vivo, 168 h
[24] = tested on: Mus musculus; experiment: Acute toxicity in Swiss albino mouse assessed as effect on triglyceride levels at 1000 mg/kg, po after 7 days (reference value: 45.21 +/- 2.95 mg/dL); format: organism-based; conditions: in vivo, 168 h
[25] = tested on: Mus musculus; experiment: Acute toxicity in Swiss albino mouse assessed as effect on serum protein levels at 1000 mg/kg, po after 7 days (reference value: 0.10 +/- 0.004 mg/mL); format: organism-based; conditions: in vivo, 168 h
[26] = tested on: Mus musculus; experiment: Acute toxicity in Swiss albino mouse assessed as effect on relative liver weight at 5 to 300 mg/kg, po after 7 days; format: organism-based; conditions: in vivo, 168 h; method in brief: as §1
[27] = tested on: Mus musculus; experiment: Acute toxicity in Swiss albino mouse assessed as effect on haemoglobin levels at 50 mg/kg, po after 7 days (reference value: 12.29 +/- 0.53 g/dL); format: organism-based; conditions: in vivo, 168 h
[28] = tested on: Mus musculus; experiment: Acute toxicity in Swiss albino mouse assessed as effect on relative kidney weight at 5 to 1000 mg/kg, po after 7 days; format: organism-based; conditions: in vivo, 168 h; method in brief: as §1
[29] = tested on: Mus musculus; experiment: Acute toxicity in Swiss albino mouse assessed as effect on WBC count at 1000 mg/kg, po after 7 days (reference value: 7.47 +/- 1.61 10^3/mm3); format: organism-based; conditions: in vivo, 168 h
[30] = Acute toxicity in Swiss albino mouse assessed as mortality at 1000 mg/kg, po measured over 7 days; format: organism-based; conditions: in vivo, read-out: Activity; method in brief: as §1
[31] = target: DNA gyrase subunit A/DNA gyrase subunit B (Mycobacterium tuberculosis (strain ATCC 25618 / H37Rv), UniProt P9WG45+P9WG47); experiment: Inhibition of Mycobacterium tuberculosis DNA gyrase supercoiling activity using relaxed pBR322 as substrate after 30 mins by agarose gel electrophoresis; format: protein-complex assay
Chain of DNA gyrase subunit A/DNA gyrase subunit B (P9WG45 whole entry): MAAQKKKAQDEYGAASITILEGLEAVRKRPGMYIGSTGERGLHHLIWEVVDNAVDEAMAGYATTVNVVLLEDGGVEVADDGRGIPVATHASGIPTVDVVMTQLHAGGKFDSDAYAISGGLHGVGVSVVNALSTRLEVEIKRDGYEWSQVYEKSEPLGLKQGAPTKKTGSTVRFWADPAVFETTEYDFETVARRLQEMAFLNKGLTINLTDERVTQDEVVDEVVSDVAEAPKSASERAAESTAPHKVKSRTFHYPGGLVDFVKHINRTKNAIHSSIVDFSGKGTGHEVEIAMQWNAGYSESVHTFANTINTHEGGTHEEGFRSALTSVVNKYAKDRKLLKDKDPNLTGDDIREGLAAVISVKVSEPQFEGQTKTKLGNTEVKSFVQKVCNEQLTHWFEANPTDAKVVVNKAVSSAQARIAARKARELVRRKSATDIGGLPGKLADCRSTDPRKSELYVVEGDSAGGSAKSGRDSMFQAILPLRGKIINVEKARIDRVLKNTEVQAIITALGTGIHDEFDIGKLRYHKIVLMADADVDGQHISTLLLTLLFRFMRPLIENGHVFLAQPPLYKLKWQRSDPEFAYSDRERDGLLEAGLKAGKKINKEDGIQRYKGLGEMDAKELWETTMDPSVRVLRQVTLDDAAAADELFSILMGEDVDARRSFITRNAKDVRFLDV
Chain of DNA gyrase subunit A/DNA gyrase subunit B (P9WG47 whole entry): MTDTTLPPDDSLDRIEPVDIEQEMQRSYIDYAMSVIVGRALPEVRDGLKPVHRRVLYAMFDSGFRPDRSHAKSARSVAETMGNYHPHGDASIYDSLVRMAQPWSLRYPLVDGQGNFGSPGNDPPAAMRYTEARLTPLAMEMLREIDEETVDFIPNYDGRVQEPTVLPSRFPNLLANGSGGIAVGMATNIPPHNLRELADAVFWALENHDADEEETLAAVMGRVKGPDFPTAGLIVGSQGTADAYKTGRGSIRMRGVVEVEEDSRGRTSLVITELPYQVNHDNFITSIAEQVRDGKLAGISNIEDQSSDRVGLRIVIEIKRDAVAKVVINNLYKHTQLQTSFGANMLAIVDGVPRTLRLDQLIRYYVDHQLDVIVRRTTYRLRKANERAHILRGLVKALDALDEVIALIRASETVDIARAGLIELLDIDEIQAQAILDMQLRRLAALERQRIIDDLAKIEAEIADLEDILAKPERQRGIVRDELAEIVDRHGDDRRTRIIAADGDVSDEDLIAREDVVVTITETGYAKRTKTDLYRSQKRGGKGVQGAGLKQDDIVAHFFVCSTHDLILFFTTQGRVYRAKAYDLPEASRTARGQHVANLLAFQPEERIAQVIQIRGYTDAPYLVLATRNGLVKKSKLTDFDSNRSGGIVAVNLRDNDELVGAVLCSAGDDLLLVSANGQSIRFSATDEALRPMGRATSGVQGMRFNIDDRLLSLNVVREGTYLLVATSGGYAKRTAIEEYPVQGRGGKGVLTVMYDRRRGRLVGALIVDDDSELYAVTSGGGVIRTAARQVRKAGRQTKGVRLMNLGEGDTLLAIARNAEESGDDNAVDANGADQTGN

[32] = tested on: Mus musculus; experiment: Acute toxicity in Swiss albino mouse assessed as effect on relative lung weight at 5 to 1000 mg/kg, po after 7 days; format: organism-based; conditions: in vivo, 168 h; method in brief: as §1
[33] = tested on: Mus musculus; experiment: Acute toxicity in Swiss albino mouse assessed as effect on RBC count at 5 mg/kg, po after 7 days (reference value: 7.61 +/- 0.54 10^6/mm3); format: organism-based; conditions: in vivo, 168 h
[34] = tested on: Mus musculus; experiment: Acute toxicity in Swiss albino mouse assessed as effect on SGPT levels at 50 mg/kg, po after 7 days (reference value: 16.08 +/- 1.38 U/L); format: organism-based; conditions: in vivo, 168 h
[35] = tested on: Mus musculus; experiment: Acute toxicity in Swiss albino mouse assessed as effect on absolute lung weight at 5 to 1000 mg/kg, po after 7 days; format: organism-based; conditions: in vivo, 168 h; method in brief: as §1
[36] = tested on: Mycobacterium tuberculosis; experiment: Antimycobacterial activity against Mycobacterium tuberculosis H37Rv by BACTEC 460 radiometric method; format: functional
Method in brief: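 Radiometric BACTEC assay against the H37Rv strain, run per a previously reported method. Positive controls were rifampicin, streptomycin and isoniazid. The MIC was read in µM.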

COc1ccc2c(c1)nc(-c1ccccc1OC)n2Cc1ccccc1OC
Activity [1]: Non-Toxic
Activity [2]: 9.68 g/dL
Activity [3]: Non-Toxic
Activity [4]: 169.24 U/L
Activity [5]: 85.13 mg/dL
Activity [6]: Non-Toxic
Activity [7]: 11.96 U/L
Activity [8]: 0.39 nmol
Activity [9]: Non-Toxic
Activity [10]: Non-Toxic
Activity [11]: 11.5 U/L
Activity [12]: 5.67 10^3/mm3
Activity [13]: Non-Toxic
Activity [14]: Non-Toxic
Activity [15]: 28.47 g
Activity [16]: 19.34 µmol
Activity [17]: 0.09 mg/mL
Activity [18]: 7.72 10^3/mm3
Activity [19]: 11.83 U/L
Activity [20]: 171.7 U/L
Activity [21]: 27.61 g
Activity [22]: Non-Toxic
Activity [23]: 97.14 mg/dL
Activity [24]: 57.01 mg/dL
Activity [25]: 0.09 mg/mL
Activity [26]: Non-Toxic
Activity [27]: 11.45 g/dL
Activity [28]: Non-Toxic
Activity [29]: 6.67 10^3/mm3
mortality at 168 h [30]: 50%
pIC50 [31]: 3.45
Activity [32]: Non-Toxic
Activity [33]: 6.92 10^6/mm3
Activity [34]: 15.98 U/L
Activity [35]: Non-Toxic
MIC [36]: 16 µM (≈ 5.99 µg/mL)
